From paper PMC8075810 (Cell Chemical Biology, 2021)

What was measured:
SCoV2 [1] = test: SCoV2 replication in hACE2-HeLa cells, NP western blot; assay type: cell-based, SARS-CoV2 (SZ02); details: 5 μM, 48 h
[2] = tested on: 10 DUBs or DUB-like proteases, including USP14 and OTUB1; test: Inhibitor specificity assay; assay type: biochemical, Human; details: 19 at 10 μM, Ub-Rho substrate
[3] = tested on: NF-κB activation perturbed by SCoV2 PLpro; test: NF-κB activity luciferase-reporting assay; assay type: cell-based, Human
hACE2-HeLa cells = test: Cytotoxicity, CellTiter-Glo viability assay; assay type: cell-based, Human; details: 10 μM, 72 h
In short: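 hACE2-HeLa cells grown in DMEM with 10% FBS and penicillin-streptomycin at 37°C, 5% CO2, and passaged before confluency. 2 x 10^3 cells/well were seeded in 384-well format and exposed to test compound at a range of concentrations for 72 h. Viability was read by CellTiter-Glo luminescence.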

[4] = Metabolic stability in mouse liver microsomes; assay type: in vitro ADME
In short: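 It was then split into 7 aliquots, each given NADPH (3 mM solution added) or PBS alone and incubated at 37°C. Samples were diluted 1:1 with water and analysed by LC-MS.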

[5] = Stability in mouse plasma; assay type: in vitro ADME
SCoV2 [6] = details: hACE2-HeLa cells
SCoV2 [7] = test: microbe, parasite or virus in culture; details: Severe acute respiratory syndrome coronavirus 2, read-out: IC50 (inhibition of SCoV2 replication)

With C[C@H](c1cccc2ccccc12)N1CCC(C(=O)NCc2cccc(F)c2)CC1 [Inhibitor 11, (R)-N-(3-fluorobenzyl)-1-(1-(naphthalen-1-yl)ethyl)piperidine-4-carboxamide] the “NP level in infected hACE2-HeLa cells” value (SCoV2 [1]) was “strongest”.
For C[C@H](c1cccc2ccccc12)N1CCC(C(=O)NCc2cc(F)cc(NC(=O)N3CCN(C)CC3)c2)CC1 [Inhibitor 19, (R)-N-(3-fluoro-5-((1-(1-(naphthalen-1-yl)ethyl)piperidine-4-carboxamido)methyl)phenyl)-4-methylpiperazine-1-carboxamide], the “inhibition of DUBs or DUB-like proteases” value [2] was “none of these 10 proteases were significantly inhibited”, the “recovery of NF-κB activation level” value [3] was “significantly recover” and the “cytotoxicity (in words)” value (hACE2-HeLa cells) was “neither 17 nor 19 showed detectable cytotoxicity”. For the same molecule, the half-life at 1 μM [4] was 28 min, the half-life at 8.35 μM [5] was > 120 min and the “therapeutic index (CC50/IC50)” value (SCoV2 [6]) was “over 55”. For the same molecule, the “inhibition of SCoV2 replication (in words)” value (SCoV2 [6]; spike immunostaining) was “significantly inhibit SCoV2 replication even at 400 nM” and the IC50 (SCoV2 [7]) was 182 nM.
